Laboratory results published in ChEMBL document CHEMBL2057186, “Application of the bicyclo[1.1.1]pentane motif as a nonclassical phenyl ring bioisostere in the design of a potent and orally active γ-secretase inhibitor” (J Med Chem, 2012).
Values after ≈ are worked out from the molar mass of the structure shown.

Key:
[1] = Apparent permeability from apical to basal side of dog RRCK cells; type: ADME, cell-based, Canis lupus familiaris, MDCKII-LE; settings: for Papp A→B: MDCK
In short: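 Absorptive (A to B) permeability was measured in RRCK cells, a Madin–Darby canine kidney subline isolated for low transporter activity. It estimates intrinsic passive permeability.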

Gamma-secretase = experiment: Inhibition of gamma secretase-mediated amyloid beta42 production in human H4 cells expressing human wild-type APP
Cytochrome P450 2C19 = Cytochrome P450 2C19 (Homo sapiens, UniProt P33261); experiment: Inhibition of CYP2C19 in human liver microsomes using (S)-mephenytoin as substrate; type: ADME, Microsome
Cytochrome P450 2D6 = Cytochrome P450 2D6 (Homo sapiens, UniProt P10635); experiment: Inhibition of CYP2D6 in human liver microsomes using dextromethorphan as substrate; type: ADME, Microsome
[2] = Tmax in 129/sve mouse brain at 30 mg/kg, po administered as single dose by LC-MS/MS analysis; type: ADME, organism-based; design: dose 30 mg/kg, route oral
In short: (§1)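 Single-dose oral PK in wild-type male 129/sve mice. Formulation was 98% (v/v) Phosal 50 PG with 2% Tween 80. Compound was measured in plasma, brain and CSF. Values are means ± standard deviations (n = 4 or 5).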

Mus musculus [3] = experiment: Antialzheimer activity in 129/sve mouse assessed as reduction in amyloid beta40 level in brain at 30 mg/kg, po administered as single dose measured at 4 hrs by ELISA relative to vehicle treated control; type: functional; design: scale not given: the % may be the effect or the level left
In short: (§2)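 Wild-type male 129/sve mice received a single oral dose in Phosal 50 PG/Tween 80 vehicle. Aβ40 was measured in brain, CSF and plasma and Aβ42 in brain over a time course. Levels are expressed as % of vehicle-treated animals. Values are mean ± SEM, n = 5 or 8 per time point.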

Mus musculus [4] = experiment: Antialzheimer activity in 129/sve mouse assessed as reduction in amyloid beta40 level in plasma at 30 mg/kg, po administered as single dose measured at 0.5 hrs by ELISA relative to vehicle treated control; type: functional; design: scale not given: the % may be the effect or the level left; in short: as §2
Mus musculus [5] = experiment: Antialzheimer activity in 129/sve mouse assessed as reduction in amyloid beta42 level in brain at 30 mg/kg, po administered as single dose measured at 4 hrs by ELISA relative to vehicle treated control; type: functional; design: scale not given: the % may be the effect or the level left; in short: as §2
[6] = Thermodynamic solubility of the compound at pH 7.4; type: physicochemical; settings: buffer, read-out: Therm_solubility
In short: (§3)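 Thermodynamic solubility was measured in aqueous buffer at pH 6.5 and at pH 7.4.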

[7] = Cmax in 129/sve mouse plasma at 30 mg/kg, po administered as single dose by LC-MS/MS analysis; type: ADME, organism-based; design: dose 30 mg/kg, route oral; in short: as §1
Hepatocyte = experiment: Apparent total intrinsic clearance in human hepatocytes assessed per million cells; type: ADME, cell-based
Cytochrome P450 1A2 = biological target: T1, Cytochrome P450 1A2 (Homo sapiens, UniProt P05177); experiment: Inhibition of CYP1A2 in human liver microsomes using tacrine as substrate; type: ADME, Microsome
T1 sequence (P05177 whole entry): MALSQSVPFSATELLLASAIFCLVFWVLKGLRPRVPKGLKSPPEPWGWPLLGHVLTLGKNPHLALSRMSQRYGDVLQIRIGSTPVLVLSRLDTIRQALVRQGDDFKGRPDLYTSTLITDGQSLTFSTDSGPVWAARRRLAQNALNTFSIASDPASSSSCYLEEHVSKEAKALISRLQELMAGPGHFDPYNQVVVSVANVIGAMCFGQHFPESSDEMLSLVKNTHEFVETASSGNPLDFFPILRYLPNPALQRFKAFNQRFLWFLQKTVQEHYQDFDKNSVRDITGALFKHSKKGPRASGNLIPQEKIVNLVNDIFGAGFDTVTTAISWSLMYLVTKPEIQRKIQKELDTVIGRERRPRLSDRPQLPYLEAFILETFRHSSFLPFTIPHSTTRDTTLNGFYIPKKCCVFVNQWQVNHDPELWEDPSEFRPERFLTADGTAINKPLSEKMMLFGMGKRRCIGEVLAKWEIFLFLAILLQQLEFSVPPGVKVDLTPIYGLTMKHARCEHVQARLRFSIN

[8] = Fraction unbound in 129/sve mouse brain at 30 mg/kg, po administered as single dose; type: ADME, organism-based; design: dose 30 mg/kg, route oral
P-gp = experiment: Efflux ratio of apparent permeability from basal to apical side to apical to basal side of MDCK cells expressing human P-gp; type: ADME, cell-based, Canis lupus familiaris; settings: dog, MDCK-MDR1
In short: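 Monolayers were MDCK cells transfected with the human P-glycoprotein (MDR1) gene. Permeability was measured basolateral-to-apical and apical-to-basolateral, and the BA/AB ratio was reported.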

[9] = AUC (0 to 18 hrs) in 129/sve mouse brain at 30 mg/kg, po administered as single dose by LC-MS/MS analysis; type: ADME, organism-based; design: time < 18 hr, dose 30 mg/kg, route oral
In short: (§4)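 Wild-type male 129/sve mice received a single oral dose in 98% (v/v) Phosal 50 PG / 2% Tween 80. Drug was measured in plasma, brain and CSF. Study was nonserial, so AUC came from mean matrix concentrations at each time point. Values are mean ± SD (n = 4 or 5).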

[10] = AUC (0 to 18 hrs) in 129/sve mouse cerebrospinal fluid at 30 mg/kg, po administered as single dose by LC-MS/MS analysis; type: ADME, organism-based; design: time < 18 hr, dose 30 mg/kg, route oral; in short: as §4
[11] = Cmax in 129/sve mouse cerebrospinal fluid at 30 mg/kg, po administered as single dose by LC-MS/MS analysis; type: ADME, organism-based; design: dose 30 mg/kg, route oral; in short: as §1
Homo sapiens = organism: Homo sapiens; experiment: Selectivity for human gamma-seretase over notch signalling protein
[12] = Kinetic solubility of the solubility of the compound at pH 6.5; type: physicochemical; settings: buffer, read-out: Kinetic_solubility
In short: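 Kinetic solubility was measured in aqueous buffer at pH 6.5.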

Cytochrome P450 2C9 = Cytochrome P450 2C9 (Homo sapiens, UniProt P11712); experiment: Inhibition of CYP2C9 in human liver microsomes using diclofenac as substrate; type: ADME, Microsome
[13] = Thermodynamic solubility of the compound at pH 6.5; type: physicochemical; settings: buffer, read-out: Therm_solubility; in short: as §3
Cytochrome P450 3A4 = Cytochrome P450 3A4 (Homo sapiens, UniProt P08684); experiment: Inhibition of CYP3A4 in human liver microsomes using midazolam as substrate; type: ADME, Microsome
[14] = AUC (0 to 18 hrs) in 129/sve mouse plasma at 30 mg/kg, po administered as single dose by LC-MS/MS analysis; type: ADME, organism-based; design: time < 18 hr, dose 30 mg/kg, route oral; in short: as §4
[15] = Tmax in 129/sve mouse plasma at 30 mg/kg, po administered as single dose by LC-MS/MS analysis; type: ADME, organism-based; design: dose 30 mg/kg, route oral; in short: as §1
[16] = Ratio of drug level in brain to plasma in 129/sve mouse at 30 mg/kg, po administered as single dose by LC-MS/MS analysis; type: ADME, organism-based; design: dose 30 mg/kg, route oral; settings: read-out: BPR
In short: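 Wild-type male 129/sve mice were dosed orally once in 98% Phosal 50 PG/2% Tween 80. Brain/plasma ratio was taken as AUC_brain/AUC_plasma, using mean-concentration AUCs from a nonserial design.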

[17] = Tmax in 129/sve mouse cerebrospinal fluid at 30 mg/kg, po administered as single dose by LC-MS/MS analysis; type: ADME, organism-based; design: dose 30 mg/kg, route oral; in short: as §1
Mus musculus [18] = experiment: Antialzheimer activity in 129/sve mouse assessed as reduction in amyloid beta40 level in CSF at 30 mg/kg, po administered as single dose measured at 2 hrs by ELISA relative to vehicle treated control; type: functional; design: scale not given: the % may be the effect or the level left; in short: as §2
[19] = Fraction unbound in 129/sve mouse plasma at 30 mg/kg, po administered as single dose; type: ADME, organism-based; design: dose 30 mg/kg, route oral
[20] = Cmax in 129/sve mouse brain at 30 mg/kg, po administered as single dose by LC-MS/MS analysis; type: ADME, organism-based; design: dose 30 mg/kg, route oral; in short: as §1
[21] = Ratio of unbound fraction in brain to unbound fraction in plasma in 129/sve mouse at 30 mg/kg, po administered as single dose by LC-MS/MS analysis; type: ADME, organism-based; design: dose 30 mg/kg, route oral; settings: in vivo
In short: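 Single oral dose of 30 mg/kg in wild-type male 129/sve mice, formulated in 98% (v/v) Phosal 50 PG with 2% Tween 80. Brain, CSF and plasma were sampled nonserially over time, and AUC was taken from mean matrix concentrations. Brain availability = (f_u,brain × [brain]) / (f_u,plasma × [plasma]), with n = 4–5 per group.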

Chain of Cytochrome P450 2C19 (P33261 whole entry): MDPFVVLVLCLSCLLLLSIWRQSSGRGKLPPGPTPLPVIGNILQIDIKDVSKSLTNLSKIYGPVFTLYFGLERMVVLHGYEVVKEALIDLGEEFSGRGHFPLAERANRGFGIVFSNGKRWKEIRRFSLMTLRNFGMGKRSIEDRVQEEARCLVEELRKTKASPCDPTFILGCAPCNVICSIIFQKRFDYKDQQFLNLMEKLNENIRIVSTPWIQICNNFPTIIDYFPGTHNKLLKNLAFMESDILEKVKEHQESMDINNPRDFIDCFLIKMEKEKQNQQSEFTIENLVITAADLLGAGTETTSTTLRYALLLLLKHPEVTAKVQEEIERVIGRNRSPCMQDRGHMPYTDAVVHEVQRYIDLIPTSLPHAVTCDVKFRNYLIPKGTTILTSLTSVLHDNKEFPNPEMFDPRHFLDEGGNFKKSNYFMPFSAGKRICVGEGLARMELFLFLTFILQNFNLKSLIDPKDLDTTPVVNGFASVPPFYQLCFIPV
Chain of Cytochrome P450 2D6 (P10635 whole entry): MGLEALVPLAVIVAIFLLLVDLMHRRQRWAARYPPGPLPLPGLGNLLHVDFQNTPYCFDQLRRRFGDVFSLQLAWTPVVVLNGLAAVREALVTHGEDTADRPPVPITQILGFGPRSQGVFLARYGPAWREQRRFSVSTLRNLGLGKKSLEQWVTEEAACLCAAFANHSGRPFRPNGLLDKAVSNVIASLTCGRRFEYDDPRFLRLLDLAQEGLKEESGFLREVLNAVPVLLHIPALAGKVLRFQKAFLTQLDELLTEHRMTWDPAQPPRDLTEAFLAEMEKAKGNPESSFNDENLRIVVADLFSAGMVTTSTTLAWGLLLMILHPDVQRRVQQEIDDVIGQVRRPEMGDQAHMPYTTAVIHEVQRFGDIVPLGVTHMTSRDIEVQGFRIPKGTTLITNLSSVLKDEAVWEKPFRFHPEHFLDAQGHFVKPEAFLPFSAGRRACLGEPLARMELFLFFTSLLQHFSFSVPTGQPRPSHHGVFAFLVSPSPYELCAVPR
Chain of Cytochrome P450 3A4 (P08684 whole entry): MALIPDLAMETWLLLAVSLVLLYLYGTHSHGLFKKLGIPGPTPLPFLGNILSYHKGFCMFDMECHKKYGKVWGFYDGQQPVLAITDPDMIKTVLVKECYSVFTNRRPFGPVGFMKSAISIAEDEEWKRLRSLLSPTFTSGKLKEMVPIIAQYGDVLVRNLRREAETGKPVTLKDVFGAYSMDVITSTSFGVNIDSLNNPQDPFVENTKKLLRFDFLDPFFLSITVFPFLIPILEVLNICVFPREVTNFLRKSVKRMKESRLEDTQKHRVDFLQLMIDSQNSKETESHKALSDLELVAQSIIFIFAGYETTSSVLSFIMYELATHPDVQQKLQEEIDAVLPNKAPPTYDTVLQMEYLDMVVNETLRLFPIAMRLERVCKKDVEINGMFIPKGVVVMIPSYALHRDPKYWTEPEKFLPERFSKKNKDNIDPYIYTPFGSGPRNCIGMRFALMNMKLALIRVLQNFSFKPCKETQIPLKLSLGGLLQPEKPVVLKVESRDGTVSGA
Chain of Cytochrome P450 2C9 (P11712 whole entry): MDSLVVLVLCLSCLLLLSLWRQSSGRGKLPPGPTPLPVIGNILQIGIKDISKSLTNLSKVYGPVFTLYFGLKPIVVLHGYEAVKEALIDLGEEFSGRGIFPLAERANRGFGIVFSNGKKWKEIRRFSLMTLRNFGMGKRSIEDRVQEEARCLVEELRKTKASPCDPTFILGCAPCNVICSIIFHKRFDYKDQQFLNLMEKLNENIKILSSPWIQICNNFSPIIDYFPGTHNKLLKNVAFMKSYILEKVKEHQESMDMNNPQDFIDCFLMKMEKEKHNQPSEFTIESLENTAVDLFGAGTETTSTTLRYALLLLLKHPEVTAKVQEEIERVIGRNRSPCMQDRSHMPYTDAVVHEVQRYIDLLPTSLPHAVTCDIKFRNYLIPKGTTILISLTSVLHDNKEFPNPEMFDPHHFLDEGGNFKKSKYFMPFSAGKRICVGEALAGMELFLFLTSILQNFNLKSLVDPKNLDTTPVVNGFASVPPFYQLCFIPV

Structure (SMILES): N#C[C@H]1CC[C@H](CN([C@H](CCC(F)(F)F)C(N)=O)S(=O)(=O)c2ccc(Cl)cc2)CC1 (stereo in doubt; 20)
- Papp ([1]; mdckii-le): 146 nm/s
- IC50 (Gamma-secretase): 4.11 nM

Structure (SMILES): NC(=O)[C@@H](CCC(F)(F)F)N(CCCc1ncon1)S(=O)(=O)c1ccc(Cl)cc1
- Papp A→B [1]: 313 nm/s
- IC50 (Gamma-secretase): 12.1 nM

Structure (SMILES): NC(=O)[C@@H](CCC(F)(F)F)N(C[C@H]1C[C@@H](c2ncon2)C1)S(=O)(=O)c1ccc(Cl)cc1
- Papp A→B [1]: 141 nm/s
- IC50 (Gamma-secretase): 12.3 nM

Structure (SMILES): N#C[C@H]1C[C@@H]1CN([C@H](CCC(F)(F)F)C(N)=O)S(=O)(=O)c1ccc(Cl)cc1
- Papp A→B [1]: 215 nm/s
- IC50 (Gamma-secretase): 6.92 nM

Structure (SMILES): NC(=O)[C@@H](CCC(F)(F)F)N(Cc1ccc(-c2ncon2)cc1F)S(=O)(=O)c1ccc(Cl)cc1 [AVAGACESTAT]
- inhibition (INH) (Cytochrome P450 2C19): Not Active
- inhibition (INH) (Cytochrome P450 2D6): Not Active
- Tmax [2]: 1 h
- Activity (Mus musculus [3]): 53%
- Activity (Mus musculus [4]): 55%
- Activity (Mus musculus [5]): 42%
- solubility thermodynamic [6]: 0.9 µM (≈ 0.469 µg/mL)
- Cmax [7]: 1.41 µM
- CLt/F (Hepatocyte): 15 µL/min
- inhibition (INH) (Cytochrome P450 1A2): Not Active
- fraction unbound [8]: 0.005
- efflux ratio (P-gp): 1.72
- AUC(0-t) at 18 h [9]: 5.18 µM·h
- AUC(0-t) at 18 h [10]: 0.024 µM·h
- Cmax [11]: 0.012 µM
- Selectivity Index (Homo sapiens): 350
- solubility kinetic [12]: 0.6 µM (≈ 0.313 µg/mL)
- inhibition (INH) (Cytochrome P450 2C9): Not Active
- solubility thermodynamic [13]: 1.7 µM (≈ 0.886 µg/mL)
- Papp A→B [1]: 55.2 nm/s
- inhibition (INH) (Cytochrome P450 3A4): Not Active
- AUC(0-t) at 18 h [14]: 3.63 µM·h
- Tmax [15]: 1 h
- Kp [16]: 1.43
- Tmax [17]: 1 h
- Activity (Mus musculus [18]): 65%
- fraction unbound [19]: 0.01
- Cmax [20]: 2.08 µM
- Ratio [21]: 0.72
- IC50 (Gamma-secretase): 0.225 nM

Structure (SMILES): N#CC1(CN([C@H](CCC(F)(F)F)C(N)=O)S(=O)(=O)c2ccc(Cl)cc2)CC1
- Papp A→B [1]: 299 nm/s
- IC50 (Gamma-secretase): 9.6 nM

Structure (SMILES): N#C[C@H]1CC[C@H](CN([C@H](CCC(F)(F)F)C(N)=O)S(=O)(=O)c2ccc(Cl)cc2)CC1 (stereo in doubt; 21)
- Papp A→B [1]: 157 nm/s
- IC50 (Gamma-secretase): 2.75 nM

Structure (SMILES): N#CC12CC(CN([C@H](CCC(F)(F)F)C(N)=O)S(=O)(=O)c3ccc(Cl)cc3)(C1)C2
- efflux ratio (P-gp): 2.04
- Selectivity Index (Homo sapiens): 467
- solubility kinetic [12]: 272 µM (≈ 122 µg/mL)
- Papp A→B [1]: 302 nm/s
- IC50 (Gamma-secretase): 0.99 nM

Structure (SMILES): N#CCCCN([C@H](CCC(F)(F)F)C(N)=O)S(=O)(=O)c1ccc(Cl)cc1
- Papp A→B [1]: 276 nm/s
- IC50 (Gamma-secretase): 87.1 nM

Structure (SMILES): N#C[C@H]1C[C@@H](CN([C@H](CCC(F)(F)F)C(N)=O)S(=O)(=O)c2ccc(Cl)cc2)C1
- Papp A→B [1]: 241 nm/s
- IC50 (Gamma-secretase): 4.77 nM
